Source: ChEMBL document CHEMBL1124257, “An examination of O-2-isocephems as orally absorbable antibiotics” (J Med Chem, 1988)
In brackets after ≈: the same amount, converted by molar mass.

These compounds were tested on Escherichia coli (assay: Minimum inhibitory concentration (MIC) against Escherichia coli by 2-fold microdilution technique.). Details: Escherichia coli; read-out: MIC.
Assay type: functional
In short: (§1)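 For each organism, an overnight culture was grown in Mueller-Hinton broth at 37 °C. Twofold microtiter dilutions in Nutrient Broth covered 0.005–125 µg/mL. Each well received about 10^4 organisms, and plates were incubated 18 h at 37 °C. MIC was the lowest concentration giving no visible growth.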

SMILES | MIC [µg/mL]
CC1=C(C(=O)O)N2C(=O)[C@@H](NC(=O)[C@H](N)c3ccc(O)cc3)[C@H]2CO1 | 8 (≈ 23 µM)
N[C@@H](C(=O)N[C@@H]1C(=O)N2C(C(=O)O)=C(C3CC3)OC[C@H]12)c1ccc(O)cc1 | 4 (≈ 10.7 µM)
N[C@@H](C(=O)N[C@@H]1C(=O)N2C(C(=O)O)=C(/C=C/C(F)(F)F)OC[C@H]12)c1ccc(O)cc1 | 4 (≈ 9.36 µM)
CCCC1=C(C(=O)O)N2C(=O)[C@@H](NC(=O)[C@H](N)c3ccc(O)cc3)[C@H]2CO1 | 2 (≈ 5.33 µM)

These compounds were tested on Escherichia coli (assay: Minimum inhibitory concentration (MIC) […] against Escherichia coli.). Details: Escherichia coli; read-out: MIC.
Assay type: functional
In short: as §1

SMILES | MIC [µg/mL]
CC1=C(C(=O)O)N2C(=O)[C@@H](NC(=O)[C@H](N)c3ccc(O)cc3)[C@H]2CO1 | 8 (≈ 23 µM)
N[C@@H](C(=O)N[C@@H]1C(=O)N2C(C(=O)O)=C(C3CC3)OC[C@H]12)c1ccc(O)cc1 | 4 (≈ 10.7 µM)
N[C@@H](C(=O)N[C@@H]1C(=O)N2C(C(=O)O)=C(/C=C/C(F)(F)F)OC[C@H]12)c1ccc(O)cc1 | 4 (≈ 9.36 µM)

What follows are compounds tested on Haemophilus influenzae (assay: Minimum inhibitory concentration (MIC) against Haemophilus influenzae by 2-fold microdilution technique.). Details: Haemophilus influenzae; read-out: MIC.
Assay type: functional
In short: as §1

SMILES | MIC [µg/mL]
CC1=C(C(=O)O)N2C(=O)[C@@H](NC(=O)[C@H](N)c3ccc(O)cc3)[C@H]2CO1 | 8 (≈ 23 µM)
N[C@@H](C(=O)N[C@@H]1C(=O)N2C(C(=O)O)=C(C3CC3)OC[C@H]12)c1ccc(O)cc1 | 8 (≈ 21.4 µM)
N[C@@H](C(=O)N[C@@H]1C(=O)N2C(C(=O)O)=C(/C=C/C(F)(F)F)OC[C@H]12)c1ccc(O)cc1 | 2 (≈ 4.68 µM)

These compounds were tested on Klebsiella pneumoniae (assay: Minimum inhibitory concentration (MIC) against Klebsiella pneumoniae by 2-fold microdilution technique.). Details: Klebsiella pneumoniae; read-out: MIC.
Assay type: functional
In short: as §1

SMILES | MIC [µg/mL]
CC1=C(C(=O)O)N2C(=O)[C@@H](NC(=O)[C@H](N)c3ccc(O)cc3)[C@H]2CO1 | 8 (≈ 23 µM)
N[C@@H](C(=O)N[C@@H]1C(=O)N2C(C(=O)O)=C(C3CC3)OC[C@H]12)c1ccc(O)cc1 | 16 (≈ 42.9 µM)
N[C@@H](C(=O)N[C@@H]1C(=O)N2C(C(=O)O)=C(/C=C/C(F)(F)F)OC[C@H]12)c1ccc(O)cc1 | 16 (≈ 37.4 µM)
CCCC1=C(C(=O)O)N2C(=O)[C@@H](NC(=O)[C@H](N)c3ccc(O)cc3)[C@H]2CO1 | 16 (≈ 42.6 µM)

These compounds were tested on Escherichia coli (assay: Protective dose (PD50) against Escherichia coli infected mice). Details: read-out: PD50.
Assay type: functional
In short: (§2)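 Male Swiss-Webster mice (20 ± 2 g) were challenged intraperitoneally with enough bacteria to kill untreated controls within 72 h. Drug was given orally by gavage twice: at 0 and 2 h after E. coli challenge, or at 1 and 3.5 h after S. pneumoniae challenge. PD50 is the dose in mg/kg per dose that protects 50% of animals.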

SMILES | ED50 [mg/kg]
CC1=C(C(=O)O)N2C(=O)[C@@H](NC(=O)[C@H](N)c3ccc(O)cc3)[C@H]2CO1 | 11
N[C@@H](C(=O)N[C@@H]1C(=O)N2C(C(=O)O)=C(C3CC3)OC[C@H]12)c1ccc(O)cc1 | > 50
N[C@@H](C(=O)N[C@@H]1C(=O)N2C(C(=O)O)=C(/C=C/C(F)(F)F)OC[C@H]12)c1ccc(O)cc1 | > 50

The compounds below were run on Streptococcus pneumoniae (assay: Protective dose (PD50) against Streptococcus pneumoniae infected mice). Details: Streptococcus pneumoniae; read-out: PD50.
Assay type: functional
In short: as §2

SMILES | ED50 [mg/kg]
CC1=C(C(=O)O)N2C(=O)[C@@H](NC(=O)[C@H](N)c3ccc(O)cc3)[C@H]2CO1 | 2.1
N[C@@H](C(=O)N[C@@H]1C(=O)N2C(C(=O)O)=C(C3CC3)OC[C@H]12)c1ccc(O)cc1 | 3.6
N[C@@H](C(=O)N[C@@H]1C(=O)N2C(C(=O)O)=C(/C=C/C(F)(F)F)OC[C@H]12)c1ccc(O)cc1 | > 12.5

These compounds were tested on Proteus mirabilis (assay: Minimum inhibitory concentration (MIC) against Proteus mirabilis by 2-fold microdilution technique.). Details: Proteus mirabilis; read-out: MIC.
Assay type: functional
In short: as §1

SMILES | MIC [µg/mL]
CC1=C(C(=O)O)N2C(=O)[C@@H](NC(=O)[C@H](N)c3ccc(O)cc3)[C@H]2CO1 | 4 (≈ 11.5 µM)
N[C@@H](C(=O)N[C@@H]1C(=O)N2C(C(=O)O)=C(C3CC3)OC[C@H]12)c1ccc(O)cc1 | 2 (≈ 5.36 µM)
N[C@@H](C(=O)N[C@@H]1C(=O)N2C(C(=O)O)=C(/C=C/C(F)(F)F)OC[C@H]12)c1ccc(O)cc1 | 16 (≈ 37.4 µM)
CCCC1=C(C(=O)O)N2C(=O)[C@@H](NC(=O)[C@H](N)c3ccc(O)cc3)[C@H]2CO1 | 4 (≈ 10.7 µM)

Each compound was assayed on Streptococcus pneumoniae (assay: Minimum inhibitory concentration (MIC) against Streptococcus pneumoniae by 2-fold microdilution technique). Details: Streptococcus pneumoniae; read-out: MIC.
Assay type: functional
In short: as §1

SMILES | MIC [µg/mL]
CC1=C(C(=O)O)N2C(=O)[C@@H](NC(=O)[C@H](N)c3ccc(O)cc3)[C@H]2CO1 | 0.13 (≈ 0.374 µM)
N[C@@H](C(=O)N[C@@H]1C(=O)N2C(C(=O)O)=C(C3CC3)OC[C@H]12)c1ccc(O)cc1 | 0.03 (≈ 0.0804 µM)
N[C@@H](C(=O)N[C@@H]1C(=O)N2C(C(=O)O)=C(/C=C/C(F)(F)F)OC[C@H]12)c1ccc(O)cc1 | 0.016 (≈ 0.0374 µM)
CCCC1=C(C(=O)O)N2C(=O)[C@@H](NC(=O)[C@H](N)c3ccc(O)cc3)[C@H]2CO1 | 0.008 (≈ 0.0213 µM)

These compounds were tested on Streptococcus pneumoniae (assay: Minimum inhibitory concentration (MIC) […] against Streptococcus pneumoniae.). Details: Streptococcus pneumoniae; read-out: MIC.
Assay type: functional
In short: as §1

SMILES | MIC [µg/mL]
CC1=C(C(=O)O)N2C(=O)[C@@H](NC(=O)[C@H](N)c3ccc(O)cc3)[C@H]2CO1 | 0.13 (≈ 0.374 µM)
N[C@@H](C(=O)N[C@@H]1C(=O)N2C(C(=O)O)=C(C3CC3)OC[C@H]12)c1ccc(O)cc1 | 0.03 (≈ 0.0804 µM)
N[C@@H](C(=O)N[C@@H]1C(=O)N2C(C(=O)O)=C(/C=C/C(F)(F)F)OC[C@H]12)c1ccc(O)cc1 | 0.016 (≈ 0.0374 µM)

What follows are compounds tested on Enterococcus faecalis (assay: Minimum inhibitory concentration (MIC) against Streptococcus faecalis by 2-fold microdilution technique.). Details: Enterococcus faecalis; read-out: MIC.
Assay type: functional
In short: as §1

SMILES | MIC [µg/mL]
CC1=C(C(=O)O)N2C(=O)[C@@H](NC(=O)[C@H](N)c3ccc(O)cc3)[C@H]2CO1 | 16 (≈ 46.1 µM)
N[C@@H](C(=O)N[C@@H]1C(=O)N2C(C(=O)O)=C(C3CC3)OC[C@H]12)c1ccc(O)cc1 | 1 (≈ 2.68 µM)
N[C@@H](C(=O)N[C@@H]1C(=O)N2C(C(=O)O)=C(/C=C/C(F)(F)F)OC[C@H]12)c1ccc(O)cc1 | 0.13 (≈ 0.304 µM)
CCCC1=C(C(=O)O)N2C(=O)[C@@H](NC(=O)[C@H](N)c3ccc(O)cc3)[C@H]2CO1 | 0.03 (≈ 0.0799 µM)

These compounds were tested on Streptococcus pyogenes (assay: Minimum inhibitory concentration (MIC) against Streptococcus pyogenes by 2-fold microdilution technique). Details: Streptococcus pyogenes; read-out: MIC.
Assay type: functional
In short: as §1

SMILES | MIC [µg/mL]
CC1=C(C(=O)O)N2C(=O)[C@@H](NC(=O)[C@H](N)c3ccc(O)cc3)[C@H]2CO1 | 0.13 (≈ 0.374 µM)
N[C@@H](C(=O)N[C@@H]1C(=O)N2C(C(=O)O)=C(C3CC3)OC[C@H]12)c1ccc(O)cc1 | 0.016 (≈ 0.0429 µM)
N[C@@H](C(=O)N[C@@H]1C(=O)N2C(C(=O)O)=C(/C=C/C(F)(F)F)OC[C@H]12)c1ccc(O)cc1 | 0.008 (≈ 0.0187 µM)
CCCC1=C(C(=O)O)N2C(=O)[C@@H](NC(=O)[C@H](N)c3ccc(O)cc3)[C@H]2CO1 | 0.004 (≈ 0.0107 µM)

What follows are compounds tested on Staphylococcus aureus (assay: Minimum inhibitory concentration (MIC) against Staphylococcus aureus by 2-fold microdilution technique.). Details: Staphylococcus aureus; read-out: MIC.
Assay type: functional
In short: as §1

SMILES | MIC [µg/mL]
CC1=C(C(=O)O)N2C(=O)[C@@H](NC(=O)[C@H](N)c3ccc(O)cc3)[C@H]2CO1 | 1 (≈ 2.88 µM)
N[C@@H](C(=O)N[C@@H]1C(=O)N2C(C(=O)O)=C(C3CC3)OC[C@H]12)c1ccc(O)cc1 | 0.25 (≈ 0.67 µM)
N[C@@H](C(=O)N[C@@H]1C(=O)N2C(C(=O)O)=C(/C=C/C(F)(F)F)OC[C@H]12)c1ccc(O)cc1 | 0.5 (≈ 1.17 µM)
CCCC1=C(C(=O)O)N2C(=O)[C@@H](NC(=O)[C@H](N)c3ccc(O)cc3)[C@H]2CO1 | 0.06 (≈ 0.16 µM)
